Sampled rows, rich in hits. Any-hit rate of the full collection: about 2.8%.
TNAP act hiacc = activators of human TNAP at high phosphate acceptor concentration; purified TNAP, CDP-star luminescence, 1 M DEA, 30 min; hits give high values; 0 = EDTA background, 1 = DMSO-only activity; P05186; activation factor at 20 µM; 200,000 tested, under 10 active; AID 1136;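 active = activation factor at least 2 at 20 µM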
Target sequence (P05186 whole entry, looked up): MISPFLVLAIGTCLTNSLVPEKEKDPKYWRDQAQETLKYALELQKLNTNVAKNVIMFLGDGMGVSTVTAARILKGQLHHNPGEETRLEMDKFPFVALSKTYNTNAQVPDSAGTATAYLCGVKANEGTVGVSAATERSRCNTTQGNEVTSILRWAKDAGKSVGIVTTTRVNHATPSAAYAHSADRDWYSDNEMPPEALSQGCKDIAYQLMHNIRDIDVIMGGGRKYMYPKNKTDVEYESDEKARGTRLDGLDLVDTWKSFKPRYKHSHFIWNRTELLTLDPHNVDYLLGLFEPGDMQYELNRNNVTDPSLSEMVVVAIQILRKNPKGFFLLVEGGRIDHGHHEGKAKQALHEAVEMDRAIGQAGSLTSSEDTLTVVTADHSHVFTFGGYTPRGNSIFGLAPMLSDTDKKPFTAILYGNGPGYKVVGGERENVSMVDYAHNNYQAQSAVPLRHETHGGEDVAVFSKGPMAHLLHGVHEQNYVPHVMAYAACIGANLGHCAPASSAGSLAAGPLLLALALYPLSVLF
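Measured by: Luminescent substrate turnover signal | Test system: Human TNAP | Input: TNAP 1/800 final | Dosing: 20 µM single point | Schedule: 30 min, room temperature | Controls: EDTA wells as negative control, DMSO wells as positive control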
TNAP inh no acc = blocks human TNAP activity with no phosphate acceptor present | inhibition, % at 20 µM | P05186 | purified TNAP, CDP-star luminescence, 30 min | 200,000 tested, 0.26% active;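 active = tissue-nonspecific alkaline phosphatase inhibition above about 50% at 20 µM in the single-dose screen, limit read from the data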
Yeast lifespan up = yeast lifespan extension | S. cerevisiae growth with nicotinamide, OD615; deaD strain in restrictive glucose medium | inhibition of the nicotinamide effect, % at 10 µM | 130,000 tested, 0.68% active;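 active = inhibition above a set limit, placed 3 SD over the median of all compounds, cut at about 26% in these data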
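Material: Modified budding yeast, DeaD strain | Medium: Restrictive glucose medium | Probe or stimulus: 1.5 mM nicotinamide | Dosing: Single dose 10 µM compound, 0.25% DMSO | Times: 48 h at 30 °C | Technique: OD615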
RAM inhibit = yeast RAM network inhibition; S. cerevisiae dse1pr::URA3 reporter, 5-FOA growth OD615, 2 d; analog-sensitive cbk1-as2 kinase mutant strain; inhibition, % at 50 µM; 190,000 tested, 1.8% active; AID 868;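 active = inhibition above a set limit, 3 SD over mean compound inhibition, cut at about 8.4% in these data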;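 note: inhibition rescues growth on 5-FOA so higher OD means more RAM inhibition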
TNAP inh hi DEA = blocks human TNAP under high phosphate acceptor concentration; purified TNAP, CDP-star luminescence, 1 M DEA; inhibition, % at 20 µM; P05186; 200,000 tested, 0.03% active;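 active = over 50% inhibition of tissue-nonspecific alkaline phosphatase at 20 µM in the single-dose screen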
Yeast growth inh = yeast BB579 growth reduction in restrictive medium; S. cerevisiae BB579 growth, OD615, 48 h; inhibition, % at 10 µM; 140,000 tested, 0.51% active; AID 804;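 active = inhibition above a set limit, 3 SD over the mean compound inhibition, cut at about 44% in these data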
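System: Saccharomyces cerevisiae DeaD strain BB579, replicative lifespan model yeast. Buffer or medium: restrictive glucose-based CSMM-D medium. Doses: one dose, 10 µM compound with 0.25% DMSO. Timing: 4 h preincubation and 48 h exposure at 30 °C. Detection: turbidity as optical density at 615 nm. Benchmarks: amphotericin B 10 µg/mL, positive.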
RAM 5-FOA = RAM network inhibition, efflux-deficient strain; S. cerevisiae efflux-deficient reporter strain, 5-FOA growth OD615, 2 days; max inhibition, %; shares compounds with RAM inhibit; AID 1305; 1,200 tested, under 10 active; call rule not given here
Numbers stand for hits; . = inactive; / = no result given.

SMILES	TNAP act hiacc	TNAP inh no acc	Yeast lifespan up	RAM inhibit	TNAP inh hi DEA	Yeast growth inh	RAM 5-FOA
CC(=O)c1ccc(-n2c(SCC(=O)c3c[nH]c4ccccc34)nc3ccccc3c2=O)cc1	.	.	.	.	.	.	/
CCCS(=O)(=O)c1c(S(=O)(=O)CCC)c2c(N)cccn2c1C(=O)c1ccc(Br)cc1	.	.	/	13	.	.	.
O=C(CN1CCN(C(=O)c2c(F)cccc2F)CC1)Nc1ccccc1F	.	.	.	.	.	.	/
CCOc1nc(-c2ccncc2)nc2ccccc12	.	.	.	.	.	.	/
CC(C)c1ccc(CNC(=O)CSCC(=O)Nc2ccc3ccccc3c2)cc1	.	.	.	13	.	.	.
CCC(C(=O)OCC(=O)Nc1ccc(C(N)=O)cc1)c1ccccc1 (stereo unspecified)	.	.	/	.	.	/	/
CC1=CC(C)(C)n2c(O)c(N=NC(N)=S)c3cccc1c32	.	.	.	13	.	.	.
c1ccc2c(c1)nc(N1CCOCC1)c1c3ccccc3[nH]c21	.	.	.	.	.	.	/
Cc1ccc(OCCOC(=O)c2sc(=S)n(C)c2C)cc1	.	.	/	.	.	/	/
O=C(COC(=O)c1ccc2c(=O)n3c(nc2c1)CCC3)Nc1ccc(OC(F)F)cc1	.	.	/	13	.	/	.
CCC(C)[C@@H](CN(N=O)[C@@H](Cc1ccccc1)CN(C)N=O)N(CCc1ccccc1)N=O (stereo partly specified)	.	.	/	30	.	/	.
COc1ccc(NC2=C(Cl)C(=O)N(CCc3ccccc3)C2=O)c(OC)c1	.	.	.	16	.	.	.
Cc1cccc(COCC(Cc2ccccc2)N2CCN(C(=O)c3ccc(C(F)(F)F)cc3)CCC2=O)c1 (stereo unspecified)	.	.	.	13	.	.	.
COc1cccc(-c2nnc(SCC(=O)Nc3ccc(OC)c(OC)c3)n2N)c1	.	.	.	12	.	.	.
Cc1ccc(S(=O)(=O)NCCC(c2ccccc2)c2ccco2)cc1 (stereo unspecified)	.	.	.	14	.	.	.
CCNS(=O)(=O)c1ccc(NS(=O)(=O)c2cc(C)ccc2C)cc1	.	.	.	.	.	.	/
CCCOc1ccc(-c2nc(OCC)c3ccccc3n2)cc1	.	.	.	13	.	.	.
CCOc1ccccc1NC(=O)C(OC(=O)c1ccc(CC)cc1)c1ccccc1 (stereo unspecified)	.	.	.	15	.	.	.
Cc1cc(-c2n[nH]c(=S)n2/N=C/c2ccc(Cl)c([N+](=O)[O-])c2)n[nH]1	.	.	.	.	.	.	/
CCc1ccccc1NC(=O)/C(C#N)=C/c1ccc(Sc2ccccc2)o1	.	.	.	16	.	.	.
Cc1cc(C)c2nc(C(F)(F)F)nc(NCCCN3CCOCC3)c2c1	.	.	.	.	.	.	/
Cc1ccc(NS(=O)(=O)c2ccc(C3CCCCC3)cc2)cc1	.	.	.	14	.	.	.
COc1ccc(C2NC(=O)NC(C)=C2C(=O)Nc2cc(C)ccc2C)cc1OC (stereo unspecified)	.	.	.	12	.	.	.
c1ccc2c(c1)CC1(CCCC1)n1nnnc1-2	.	.	.	.	.	.	/
COCCNC(=S)NNC(=O)c1ccco1	.	.	.	.	.	.	/
SMILES	TNAP act hiacc	TNAP inh no acc	Yeast lifespan up	RAM inhibit	TNAP inh hi DEA	Yeast growth inh	RAM 5-FOA
CC1CN(C(=O)COC(=O)c2ccc(Cl)nc2)CC(C)O1 (stereo unspecified)	.	.	/	.	.	/	/
COC(=O)CSc1nc(C)cc(C)c1C#N	.	.	/	.	.	/	/
C=CCOC(=O)/C(=C/c1cccc2ccccc12)NC(=O)c1ccccc1	.	.	.	42	.	.	.
C[C@@H]1CN(Cc2cn(C)nc2-c2cccc(Cl)c2)C[C@H](C)O1	.	.	/	.	.	/	/
O=C(Cn1c(-c2cscn2)nc2ccccc21)Nc1cc(F)ccc1F	.	.	.	.	.	.	/
Cc1ccc(/C=C/C(=O)Nc2ccc(Oc3ccccc3)cc2)o1	.	.	.	13	.	.	.
Cc1cccc(CSCCNC(=O)c2ccc(N(C)S(=O)(=O)c3ccccc3)cc2)c1	.	.	.	18	.	.	.
CCN(CC)C(NC(=O)c1ccccc1)C(=O)c1ccccc1 (stereo unspecified)	.	.	.	.	.	.	/
Cc1[nH]c(=O)[nH]c(=O)c1NS(=O)(=O)c1ccccc1	.	.	.	.	.	.	/
COC(=O)C/C=C/[C@@H](C)[C@@H](/C=N/OC[C@@H](C)[C@H](OCc1ccccc1)C(C)C)NS(=O)(=O)c1ccc(C)cc1	.	.	.	13	.	.	.
CC(Oc1ccc(-c2ccccc2)c(F)c1)c1ccn(S(=O)(=O)c2ccc(Br)cc2)n1 (stereo unspecified)	.	.	.	12	.	.	.
N#CC(CO)(Cc1ccc(OC(F)F)cc1)c1nc2ccccc2[nH]1 (stereo unspecified)	.	.	.	.	.	.	/
Fc1ccc(Cn2nnnc2CN2CCc3ccccc3C2)cc1	.	.	.	.	.	.	/
COc1ccc(CN2C(=O)c3ccccc3C(/C=N\OCc3ccc(C)cc3)C2=O)cc1 (stereo unspecified)	.	.	.	14	.	.	.
O=C(O)Cc1ccc(S(=O)(=O)Nc2ccccc2C(=O)O)cc1	.	.	/	.	.	/	/
CN(C[C@@H](CC1CCCCC1)N(C[C@H](Cc1ccccc1)N(CCc1ccccc1)N=O)N=O)N=O	.	.	/	14	.	/	.
CC(C)NC(=O)c1ccccc1NC(=O)C1COc2ccccc2O1 (stereo unspecified)	.	.	/	.	.	.	/
O=C(O)Cc1ccc2[nH]c3ccc(CC(=O)O)cc3c2c1	.	.	.	.	.	.	/
CC1CC(C)(C)N(C(=O)NC2CCCCC2)c2ccccc21 (stereo unspecified)	.	.	/	.	.	.	/
COc1ccc(OC)c(NC(=O)C(Sc2ccccc2)c2ccccc2)c1 (stereo unspecified)	.	.	.	14	.	.	.
Cc1ccccc1OCC(=O)NNC(=S)NC(=O)c1ccccc1[N+](=O)[O-]	.	.	.	.	.	.	/
CCCCCOC(=O)C1C(c2ccccc2)C(C(=O)O)C1c1ccccc1 (stereo unspecified)	.	.	32	15	.	.	.
Cc1ccc(/C(O)=C2\C(=O)C(=O)N(Cc3cccnc3)C2c2ccccc2[N+](=O)[O-])cc1 (stereo unspecified)	.	.	.	.	.	.	/
CCOC(=O)c1c(/N=C/C2=C(O)CC(C)(C)CC2=O)sc(C)c1C	.	.	.	.	.	.	/
CSc1ccccc1C(=O)NCc1ccc(C)cc1	.	.	/	.	.	/	/
Cc1ccc(S(=O)(=O)N2CCC(=O)N(C(COCc3cccc(C)c3)Cc3ccccc3)CC2)cc1 (stereo unspecified)	.	.	.	14	.	.	.
COc1ccc(/C=C2\SC(=S)N(NC(=O)c3csc4c3CCCC4)C2=O)cc1	.	.	.	.	.	.	/

Screens as filed in PubChem BioAssay.
